Data: ChEMBL document CHEMBL5678805, “Intermittent administration of MEK inhibitor GDC-0973 plus PI3K inhibitor GDC-0941 triggers robust apoptosis and tumor growth inhibition” (Cancer Res, 2012)
Activity calls are given as the source filed them. The rule behind the calls is not given here.

Experiments:
[1] = molecular target: Serine/threonine-protein kinase B-raf (Homo sapiens, UniProt P15056, V600E); experiment: Inhibition of B-RAF V600E (unknown origin)
[2] = molecular target: CDK6/cyclin D3 (Homo sapiens, UniProt Q00534); experiment: Inhibition of CDK6/cyclinD3 (unknown origin); assay type: protein-complex assay
[3] = molecular target: Ephrin type-A receptor 4 (Homo sapiens, UniProt P54764); experiment: Inhibition of EphA4 (unknown origin)
[4] = molecular target: Inhibitor of nuclear factor kappa-B kinase subunit alpha (Homo sapiens, UniProt O15111); experiment: Inhibition of IKKa (unknown origin)
[5] = molecular target: Interleukin-1 receptor-associated kinase 1 (Homo sapiens, UniProt P51617); experiment: Inhibition of IRAK1 (unknown origin)
[6] = molecular target: Mast/stem cell growth factor receptor Kit (Homo sapiens, UniProt P10721); experiment: Inhibition of Kit (unknown origin)
[7] = molecular target: Hepatocyte growth factor receptor (Homo sapiens, UniProt P08581); experiment: Inhibition of Met (unknown origin)
[8] = molecular target: Dual specificity mitogen-activated protein kinase kinase 4 (Homo sapiens, UniProt P45985); experiment: Inhibition of MKK4 (unknown origin)
[9] = molecular target: Serine/threonine-protein kinase pim-3 (Homo sapiens, UniProt Q86V86); experiment: Inhibition of PIM3 (unknown origin)
[10] = molecular target: Protein kinase C beta type (Homo sapiens, UniProt P05771); experiment: Inhibition of PKCbeta2 (unknown origin)
[11] = molecular target: Serine/threonine-protein kinase PLK3 (Homo sapiens, UniProt Q9H4B4); experiment: Inhibition of Plk3 (unknown origin)
[12] = molecular target: Ribosomal protein S6 kinase alpha-1 (Homo sapiens, UniProt Q15418); experiment: Inhibition of Rsk1 (unknown origin)
[13] = system: LoVo; experiment: Antitumor activity against human LoVo cells harboring KRAS G13D/CDKN2A P48L/FBXW7 R505C/MSH2/SMO G16_L17insLL/A324T/NF1 R1276Q/Y1607fs17/APC1114 mutant xenografted in mouse assessed as tumor growth inhibition at 5 mg/kg, po; assay type: functional; conditions: read-out: TGI
Outline: (§1)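 Single-agent dose ranging in human tumor xenograft mice at 2.5, 5 or 10 mg/kg oral. Tumor volume was measured by caliper as (L×W×W)/2. %TGI = 100×[1 − AUC(treatment/d)/AUC(vehicle/d)] from the fitted growth curve per dose group, relative to vehicle.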

[14] = system: 537-mel; experiment: Antitumor activity against human 537-mel cells harboring PTEN null mutation xenografted in mouse assessed as tumor growth inhibition at 2.5 mg/kg, po; assay type: functional; conditions: read-out: TGI
Outline: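 Mice carrying human tumor xenografts dosed orally once daily for 21 consecutive days. Tumor volume measured by calipers as (L×W×W)/2. %TGI = 100×[1 − AUC(treatment/day)/AUC(vehicle/day)], using the area under the fitted growth curve relative to vehicle.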

[15] = system: Calu-6; experiment: Antitumor activity against human Calu-6 cells harboring KRAS Q61K and TP53 R196 mutant xenografted in mouse assessed as tumor growth inhibition at 5 mg/kg, po; assay type: functional; conditions: read-out: TGI; outline: as §1
[16] = system: NCI-H460; experiment: Antitumor activity against human NCI-H460 cells harboring KRAS Q61H/PIK3CA E545K/LKB1 Q37/CDKN2A mutant xenografted in mouse assessed as tumor growth inhibition at 10 mg/kg, po; assay type: functional; conditions: read-out: TGI
Outline: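 Human tumor xenografts in mice were dosed orally at the indicated mg/kg. Tumor volume was measured with calipers as (L×W×W)/2. %TGI = 100 × [1 − (AUC treatment/d)/(AUC vehicle/d)], using the area under the fitted tumor-growth curve per day for each dose group relative to vehicle.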

[17] = system: CWR22R; experiment: Antitumor activity against human 22Rv1 cells harboring PIK3CA Q546R/TP53 Q331R mutant xenografted in mouse assessed as tumor growth inhibition at 10 mg/kg, po; assay type: functional; conditions: read-out: TGI
[18] = Antitumor activity against human A375.X1 cells xenografted in mouse assessed as reduction in ERK phosphorylation at 10 mg/kg, po administered for 3 days and measured at 2 to 24 hrs by Western blot analysis; assay type: functional; parameters: scale not given: the % may be the effect or the level left; conditions: time 74-96 hrs
Outline: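 A375.X1 xenograft mice were dosed orally at 1, 3, 5 or 10 mg/kg once daily for 3 days. Tumors were collected 2, 8 and 24 h after the last dose, pulverized frozen and resolved by 4–12% SDS-PAGE. p-ERK1/2 and t-ERK1/2 were measured by Western blot and quantified by band intensity, relative to vehicle-treated mice (0 h).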

[19] = system: 888-mel; experiment: Antiproliferative activity against human 888-mel cells harboring BRAF V600E mutant assessed as reduction in cell viability incubated for 96 hrs in presence of 4-(2-(1H-indazol-4-yl)-6-((4-(methylsulfonyl)piperazin-1-yl)methyl)thieno[3,2-d]pyrimidin-4-yl)morpholine; assay type: functional, cell-based
[20] = system: COLO-829; experiment: Antiproliferative activity against human COLO-829 cells assessed as reduction in cell viability incubated for 96 hrs in presence of 4-(2-(1H-indazol-4-yl)-6-((4-(methylsulfonyl)piperazin-1-yl)methyl)thieno[3,2-d]pyrimidin-4-yl)morpholine; assay type: functional, cell-based
[21] = system: A-375; experiment: Antiproliferative activity against human A-375 cells assessed reduction in cell viability incubated for 4 days in presence of 4-(2-(1H-indazol-4-yl)-6-((4-(methylsulfonyl)piperazin-1-yl)methyl)thieno[3,2-d]pyrimidin-4-yl)morpholine by celltiter-glo assay; assay type: functional; conditions: time 4 day
Outline: (§2)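 4-day CellTiter-Glo viability read-out on melanoma lines, cells exposed to increasing concentrations of each inhibitor alone and in combination.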

[22] = system: Hs 294T; experiment: Antiproliferative activity against human Hs294T cells assessed reduction in cell viability incubated for 4 days in presence of 4-(2-(1H-indazol-4-yl)-6-((4-(methylsulfonyl)piperazin-1-yl)methyl)thieno[3,2-d]pyrimidin-4-yl)morpholine by celltiter-glo assay; assay type: functional; conditions: time 4 day; outline: as §2
[23] = system: Hs 695T; experiment: Antiproliferative activity against human Hs 695T cells assessed reduction in cell viability incubated for 4 days in presence of 4-(2-(1H-indazol-4-yl)-6-((4-(methylsulfonyl)piperazin-1-yl)methyl)thieno[3,2-d]pyrimidin-4-yl)morpholine by celltiter-glo assay; assay type: functional; conditions: time 4 day; outline: as §2
[24] = Antitumor activity against human A375.X1 cells xenografted in mouse assessed as tumor growth inhibition at 3 mg/kg, po administered once a day for 21 days; assay type: functional; conditions: A375.X1, 504 h, read-out: TGI, time 21 day
Outline: (§3)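 Human tumor xenografts in mice. Drugs given orally, as single agents or combined with the PI3K inhibitor. Schedules were daily (QD) or every third day (Q3D) over 21 days. Tumor volume was measured by caliper as (L×W×W)/2. %TGI = 100×[1 − AUC(treatment/d)/AUC(vehicle/d)] from fitted growth curves, with group means. Tumor lysates were immunoblotted for pS6.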

[25] = Antitumor activity against human A375.X1 cells xenografted in mouse assessed as tumor growth inhibition at 15 mg/kg, po administered every third day for 21 days; assay type: functional; conditions: A375.X1, 504 h, time 21 day, read-out: TGI; outline: as §3

Chain of Ribosomal protein S6 kinase alpha-1 (Q15418 whole entry): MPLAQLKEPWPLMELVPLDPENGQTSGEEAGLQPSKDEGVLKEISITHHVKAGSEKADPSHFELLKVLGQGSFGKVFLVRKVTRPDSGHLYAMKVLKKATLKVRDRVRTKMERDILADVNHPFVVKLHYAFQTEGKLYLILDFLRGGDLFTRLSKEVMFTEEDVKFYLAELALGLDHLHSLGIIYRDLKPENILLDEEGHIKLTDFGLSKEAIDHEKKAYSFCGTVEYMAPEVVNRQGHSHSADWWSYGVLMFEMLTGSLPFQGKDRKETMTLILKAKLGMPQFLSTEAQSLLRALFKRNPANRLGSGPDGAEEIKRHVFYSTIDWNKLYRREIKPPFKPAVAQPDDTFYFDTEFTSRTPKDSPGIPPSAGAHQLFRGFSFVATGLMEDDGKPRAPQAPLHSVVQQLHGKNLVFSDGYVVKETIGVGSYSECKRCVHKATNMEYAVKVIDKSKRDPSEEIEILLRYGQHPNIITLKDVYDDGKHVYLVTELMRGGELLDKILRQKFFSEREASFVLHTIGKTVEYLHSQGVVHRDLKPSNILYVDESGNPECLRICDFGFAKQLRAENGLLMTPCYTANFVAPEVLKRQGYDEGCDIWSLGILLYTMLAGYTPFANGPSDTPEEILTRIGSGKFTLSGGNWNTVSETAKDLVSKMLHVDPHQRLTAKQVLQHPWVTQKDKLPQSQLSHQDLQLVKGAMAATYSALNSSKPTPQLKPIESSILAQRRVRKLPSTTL
Chain of Hepatocyte growth factor receptor (P08581 whole entry): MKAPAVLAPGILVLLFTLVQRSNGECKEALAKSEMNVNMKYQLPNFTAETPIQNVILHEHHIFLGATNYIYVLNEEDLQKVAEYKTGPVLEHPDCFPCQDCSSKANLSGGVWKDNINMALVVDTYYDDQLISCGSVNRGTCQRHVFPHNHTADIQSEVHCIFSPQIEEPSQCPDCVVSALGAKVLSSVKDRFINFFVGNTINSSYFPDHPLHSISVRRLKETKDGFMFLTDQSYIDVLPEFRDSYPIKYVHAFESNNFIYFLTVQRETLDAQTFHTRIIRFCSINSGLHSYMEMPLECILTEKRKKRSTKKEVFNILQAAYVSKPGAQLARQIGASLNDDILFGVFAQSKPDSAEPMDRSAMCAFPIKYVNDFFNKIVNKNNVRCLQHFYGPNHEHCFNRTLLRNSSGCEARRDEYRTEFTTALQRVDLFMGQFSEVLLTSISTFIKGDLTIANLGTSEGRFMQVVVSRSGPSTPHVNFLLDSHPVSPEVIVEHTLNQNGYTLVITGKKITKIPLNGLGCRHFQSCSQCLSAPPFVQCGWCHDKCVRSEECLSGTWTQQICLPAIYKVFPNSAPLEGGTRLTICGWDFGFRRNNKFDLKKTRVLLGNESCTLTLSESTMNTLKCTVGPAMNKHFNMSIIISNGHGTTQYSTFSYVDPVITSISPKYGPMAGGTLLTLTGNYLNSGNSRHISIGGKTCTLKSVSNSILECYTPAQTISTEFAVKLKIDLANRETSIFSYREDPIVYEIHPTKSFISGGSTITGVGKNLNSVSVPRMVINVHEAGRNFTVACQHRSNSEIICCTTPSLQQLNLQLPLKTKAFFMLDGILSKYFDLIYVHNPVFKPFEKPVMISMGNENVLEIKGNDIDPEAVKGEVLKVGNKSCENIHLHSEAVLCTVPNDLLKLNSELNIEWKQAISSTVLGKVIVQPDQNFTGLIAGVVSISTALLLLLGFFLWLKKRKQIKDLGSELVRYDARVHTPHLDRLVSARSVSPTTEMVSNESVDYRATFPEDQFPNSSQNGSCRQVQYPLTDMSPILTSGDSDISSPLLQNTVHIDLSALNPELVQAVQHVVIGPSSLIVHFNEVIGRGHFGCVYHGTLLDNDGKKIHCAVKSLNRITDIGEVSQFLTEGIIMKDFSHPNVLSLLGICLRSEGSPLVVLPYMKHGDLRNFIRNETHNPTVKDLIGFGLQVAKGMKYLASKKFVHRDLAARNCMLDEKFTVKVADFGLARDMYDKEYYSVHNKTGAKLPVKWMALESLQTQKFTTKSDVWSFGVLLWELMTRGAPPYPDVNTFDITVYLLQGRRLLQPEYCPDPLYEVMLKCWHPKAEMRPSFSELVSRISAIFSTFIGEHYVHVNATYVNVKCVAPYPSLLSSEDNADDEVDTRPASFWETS
Chain of Mast/stem cell growth factor receptor Kit (P10721 whole entry): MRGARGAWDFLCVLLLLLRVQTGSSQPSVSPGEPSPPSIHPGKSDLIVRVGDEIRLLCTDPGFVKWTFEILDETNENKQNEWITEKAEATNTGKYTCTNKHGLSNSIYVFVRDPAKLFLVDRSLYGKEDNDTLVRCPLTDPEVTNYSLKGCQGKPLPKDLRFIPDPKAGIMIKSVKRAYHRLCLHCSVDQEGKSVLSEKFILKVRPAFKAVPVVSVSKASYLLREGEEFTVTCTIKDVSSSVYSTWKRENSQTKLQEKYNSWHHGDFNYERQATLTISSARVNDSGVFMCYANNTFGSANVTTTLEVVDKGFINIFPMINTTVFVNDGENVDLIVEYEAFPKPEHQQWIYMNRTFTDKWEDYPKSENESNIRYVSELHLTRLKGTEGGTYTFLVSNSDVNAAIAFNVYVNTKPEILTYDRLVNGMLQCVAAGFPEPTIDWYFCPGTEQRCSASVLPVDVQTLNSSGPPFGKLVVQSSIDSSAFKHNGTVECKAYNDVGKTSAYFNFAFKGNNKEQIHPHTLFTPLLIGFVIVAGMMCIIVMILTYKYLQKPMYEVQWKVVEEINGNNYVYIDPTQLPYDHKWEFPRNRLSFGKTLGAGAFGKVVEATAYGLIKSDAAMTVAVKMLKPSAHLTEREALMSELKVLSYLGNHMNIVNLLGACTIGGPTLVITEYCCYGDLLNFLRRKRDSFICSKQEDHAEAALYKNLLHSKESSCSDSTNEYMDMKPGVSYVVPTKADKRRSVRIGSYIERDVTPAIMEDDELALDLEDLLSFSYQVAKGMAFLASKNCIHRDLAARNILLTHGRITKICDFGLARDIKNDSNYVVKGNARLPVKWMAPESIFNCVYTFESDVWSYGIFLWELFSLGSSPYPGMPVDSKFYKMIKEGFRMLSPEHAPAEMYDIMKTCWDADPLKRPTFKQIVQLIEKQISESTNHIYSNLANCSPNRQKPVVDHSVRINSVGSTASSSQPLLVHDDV
Chain of Ephrin type-A receptor 4 (P54764 whole entry): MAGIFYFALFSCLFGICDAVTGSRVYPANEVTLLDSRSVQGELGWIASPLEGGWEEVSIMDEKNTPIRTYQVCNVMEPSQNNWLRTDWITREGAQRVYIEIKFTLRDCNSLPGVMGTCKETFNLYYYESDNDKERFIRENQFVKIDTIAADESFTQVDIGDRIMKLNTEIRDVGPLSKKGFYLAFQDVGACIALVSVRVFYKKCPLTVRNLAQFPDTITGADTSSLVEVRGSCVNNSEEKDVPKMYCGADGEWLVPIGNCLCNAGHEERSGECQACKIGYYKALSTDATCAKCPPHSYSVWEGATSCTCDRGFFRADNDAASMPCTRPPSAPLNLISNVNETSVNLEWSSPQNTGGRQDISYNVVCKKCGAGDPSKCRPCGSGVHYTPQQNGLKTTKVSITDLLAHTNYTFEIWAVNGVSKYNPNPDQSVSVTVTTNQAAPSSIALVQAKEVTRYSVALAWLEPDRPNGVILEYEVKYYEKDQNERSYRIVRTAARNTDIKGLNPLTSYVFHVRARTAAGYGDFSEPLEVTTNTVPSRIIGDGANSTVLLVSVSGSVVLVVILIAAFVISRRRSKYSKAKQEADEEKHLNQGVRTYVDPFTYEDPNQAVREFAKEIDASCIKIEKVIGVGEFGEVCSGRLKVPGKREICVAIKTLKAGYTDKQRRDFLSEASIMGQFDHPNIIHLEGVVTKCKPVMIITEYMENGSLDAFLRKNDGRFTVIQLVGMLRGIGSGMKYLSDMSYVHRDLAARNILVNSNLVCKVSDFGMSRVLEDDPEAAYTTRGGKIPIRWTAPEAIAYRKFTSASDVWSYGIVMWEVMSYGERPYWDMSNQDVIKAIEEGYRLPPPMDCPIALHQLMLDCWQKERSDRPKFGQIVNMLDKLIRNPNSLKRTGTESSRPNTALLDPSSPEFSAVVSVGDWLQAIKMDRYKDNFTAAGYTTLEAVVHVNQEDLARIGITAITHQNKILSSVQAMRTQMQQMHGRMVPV
Chain of Dual specificity mitogen-activated protein kinase kinase 4 (P45985 whole entry): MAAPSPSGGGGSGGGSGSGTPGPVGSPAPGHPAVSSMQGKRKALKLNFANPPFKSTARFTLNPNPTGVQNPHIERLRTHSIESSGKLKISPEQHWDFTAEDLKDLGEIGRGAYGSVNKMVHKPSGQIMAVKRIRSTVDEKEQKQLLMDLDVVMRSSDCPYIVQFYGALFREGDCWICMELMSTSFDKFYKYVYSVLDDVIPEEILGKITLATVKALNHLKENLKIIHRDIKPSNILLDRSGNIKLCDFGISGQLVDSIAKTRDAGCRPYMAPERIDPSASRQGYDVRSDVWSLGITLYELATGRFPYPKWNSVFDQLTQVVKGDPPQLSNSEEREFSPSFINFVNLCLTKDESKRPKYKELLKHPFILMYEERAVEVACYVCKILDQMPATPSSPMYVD

`O=C(c1ccc(F)c(F)c1Nc1ccc(I)cc1F)N1CC(O)([C@@H]2CCCCN2)C1` [COBIMETINIB] showed an IC50 [1] greater than 10 µM, an IC50 [2] greater than 10 µM and an IC50 [3] greater than 10 µM. The IC50 [4] was greater than 10 µM, the IC50 [5] was greater than 10 µM and the IC50 [6] was greater than 10 µM. It also gave an IC50 [7] greater than 10 µM, an IC50 [8] greater than 10 µM and an IC50 [9] greater than 10 µM. For the same molecule, the IC50 [10] was greater than 10 µM, the IC50 [11] was greater than 10 µM and the IC50 [12] was greater than 10 µM. It also gave an inhibition in vivo at 5 mg/kg [13] of 73%, an inhibition in vivo at 2.5 mg/kg [14] of 69% and an inhibition in vivo at 5 mg/kg [15] of 80%. The inhibition in vivo at 10 mg/kg [16] was 9%, the inhibition in vivo at 10 mg/kg [17] was 82.5% and the Activity [18] was 75%. The Activity [19] was “inactive”, the Activity [20] was “inactive” and the Activity [21] was 60%. For the same molecule, the Activity [22] was 60%, the Activity [23] was 60% and the inhibition in vivo at 3 mg/kg [24] was 87%. It also gave an inhibition in vivo at 15 mg/kg [25] of 75%.
